From PMC3549054 (Biochemistry, 2012)
“Also recorded” adds a separate entry of the source. Read-outs that look alike come from different tables or passages of the source.

Experiments:
[1] = target: Fe(II)-GAPDH (ferrous rGAPDH-heme) (Oryctolagus cuniculus, UniProt P46406); experiment: Stopped-flow kinetics of CO binding to Fe; design: species or system rabbit
[2] = system: CBS; conditions: ref [44]; cited from earlier work
[3] = target: rabbit GAPDH (Oryctolagus cuniculus, UniProt P46406); experiment: UV-visible binding of protoporphyrin IX analogs to rabbit GAPDH
Chain of rabbit GAPDH (P46406 2-333 limits assumed): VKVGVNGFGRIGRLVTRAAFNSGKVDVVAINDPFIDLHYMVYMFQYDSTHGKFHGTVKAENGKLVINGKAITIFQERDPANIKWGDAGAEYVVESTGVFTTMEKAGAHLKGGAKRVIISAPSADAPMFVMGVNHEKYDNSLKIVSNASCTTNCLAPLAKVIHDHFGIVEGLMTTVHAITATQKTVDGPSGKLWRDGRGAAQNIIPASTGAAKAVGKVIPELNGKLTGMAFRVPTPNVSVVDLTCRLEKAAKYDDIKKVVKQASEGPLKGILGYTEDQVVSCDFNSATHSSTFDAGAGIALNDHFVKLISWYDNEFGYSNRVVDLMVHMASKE

[4] = target: T1, rGAPDH (Oryctolagus cuniculus, UniProt P46406); experiment: Ethoxylation of His residues with DEPC, then heme binding by UV-vis; format: biochemical, rabbit; conditions: 15 mM DEPC, 2 h on ice
T1 sequence (P46406 2-333 limits assumed): as above
Summary of the method: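 Recombinant rabbit GAPDH (N-His6, E. coli BL21(DE3), Ni-NTA purified), 100 µM apo or preformed with 20 µM heme, treated with 15 mM DEPC on ice in 40 mM EPPS pH 7.6, 150 mM NaCl, 10% glycerol. Excess DEPC removed by three buffer exchanges on 10 kDa spin columns. Protein diluted to ~40 µM; UV-vis spectra taken before and after adding 8 µM fresh hemin.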

[5] = target: Ferric rGAPDH-heme (Oryctolagus cuniculus, UniProt P46406); format: binding, rabbit
Chain of Ferric rGAPDH-heme (P46406 2-333): as the sequence (P46406 2-333 limits assumed) above

[6] = target: T1, rGAPDH; experiment: Binding of pre-reduced heme to rGAPDH; design: species or system rabbit; conditions: after 10 min
[7] = target: T1, rGAPDH; experiment: Kinetics of heme transfer from GAPDH to apo-myoglobin, koff; format: binding, rabbit
[8] = target: hGAPDH (Homo sapiens, UniProt P04406); experiment: GAPDH dehydrogenase activity assay; format: biochemical; conditions: data not shown
Chain of hGAPDH (P04406 2-335 limits assumed): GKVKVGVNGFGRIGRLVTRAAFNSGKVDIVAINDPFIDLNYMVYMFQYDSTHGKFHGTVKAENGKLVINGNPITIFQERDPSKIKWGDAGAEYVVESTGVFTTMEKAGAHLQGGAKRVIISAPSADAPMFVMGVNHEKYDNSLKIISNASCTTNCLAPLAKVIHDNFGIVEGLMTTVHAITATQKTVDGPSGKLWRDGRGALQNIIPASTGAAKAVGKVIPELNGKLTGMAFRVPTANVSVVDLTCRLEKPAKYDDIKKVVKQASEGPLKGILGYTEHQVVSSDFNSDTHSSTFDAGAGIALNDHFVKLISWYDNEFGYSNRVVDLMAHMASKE
Summary of the method: (§1)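 NADH formation was followed at 340 nm (ε340 = 6.22 mM−1cm−1) in 40 mM triethanolamine, 50 mM Na2HPO4, 0.2 mM EDTA, pH 8.9, with 2 mM NAD and 2 mM D-glyceraldehyde 3-phosphate. Reactions were started with ~1 µg enzyme. The rabbit enzyme was N-His6, Ni-NTA purified; the human enzyme was a GST fusion cleaved with thrombin. Both were expressed in E. coli.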

[9] = target: T1, rGAPDH; experiment: Spectrophotometric titration of GAPDH with hemin; format: binding, rabbit
[10] = system: BSA; conditions: cited from earlier work
[11] = target: CcmE; conditions: ref [82], cited from earlier work
[12] = target: T1, rGAPDH; experiment: GAPDH dehydrogenase activity assay; format: biochemical, rabbit; conditions: data not shown
Summary of the method: as §1

[13] = target: HRI (heme regulated inhibitor), eIF2α; conditions: ref [60], cited from earlier work
[14] = system: nitrobindin; conditions: ref [68]; cited from earlier work
[15] = target: Rv0203; conditions: ref [85], cited from earlier work
[16] = target: Nuclear hormone receptor, Rev-erb β; conditions: read-out: Kd (direct), ref [14], cited from earlier work
[17] = target: HTP (PhuT); conditions: ref [21], cited from earlier work
[18] = target: Apo-DHR51-LBD; conditions: read-out: Kd (direct); ref [81]; cited from earlier work
[19] = target: pa-HO; conditions: ref [57], cited from earlier work
[20] = target: Shp; conditions: ref [84], cited from earlier work
[21] = target: HtsA; conditions: ref [83], cited from earlier work
[22] = target: T1, rGAPDH; experiment: Stopped-flow kinetics of heme binding to GAPDH, kon; design: species or system rabbit; conditions: ferric heme, 10 °C
Summary of the method: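 N-terminally His6-tagged rabbit GAPDH, expressed in E. coli BL21(DE3) and Ni-NTA purified. Freshly prepared hemin (5 µM) was mixed by stopped-flow at 10 °C with rGAPDH at 10–80 µM in 100 mM EPPS pH 7.6, 150 mM NaCl and 10% glycerol. Traces were collected on a diode array detector, and kobs was obtained from single-exponential fits.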

[23] = target: HasAp; conditions: ref [34], cited from earlier work
[24] = system: PhuS; conditions: ref [57]; cited from earlier work
[25] = system: Sperm whale Mb; conditions: ref [56]; cited from earlier work
[26] = Redox potentiometry of rGAPDH-heme; format: physicochemical; conditions: titration of ferric complex with dithionite
[27] = CO-saturated buffer (1 mM final concentration), 10 °C
[28] = fit of Equation 2 to fast phase
[29] = pH 7.4 (Tris, 100 mM, 10% glycerol), room temperature

Chain of Fe(II)-GAPDH (ferrous rGAPDH-heme) (P46406 2-333): as the sequence (P46406 2-333 limits assumed) above

## [C-]#[O+] [CO, carbon monoxide]
[1]
  kobs, 6-coord, 420 nm: 1.2 s⁻¹
[1]; [27]
  kobs1 (fast phase) of CO binding: 1.5 s⁻¹
  kobs2 (slow phase) of CO binding: 0.068 s⁻¹
[1]; [CO]>0.2 mM
  rate of distal ligand displacement by CO: 1.75 s⁻¹
[1]; [28]
  axial ligand dissociation rate constant k−Y: ~ 2 s^−1
  ligand rebinding rate ratio kY/k'CO: ~ 0.1 mM
[1]; saturating [CO], [rGAPDHtetramer]/[heme] < 1:1
  kobs 5-coord, 410 nm: 4.3 s⁻¹
[2]
  rebinding rate ratio for displacement of Cys^52 by CO: 106 µM

## C=Cc1c(C)c2cc3[nH]c(cc4nc(cc5nc(cc1[nH]2)C(C)=C5CCC(=O)[O-])C(CCC(=O)[O-])=C4C)c(C)c3C=C.[Co+2] [Co(III)-protoporph IX, Co(III)-protoporphyrin IX]
[3]; [29]
  Binding to GAPDH (Comments): LS, red-shift
[3]; pH 7.4 (Tris, 100 mM, 10% glycerol), room temperature, listed as Co(III)-protoporphyrin IX
  Binding to GAPDH (Comments): bound

## CCOC(=O)OC(=O)OCC [DEPC, diethylpyrocarbonate]
[4]
  effect of DEPC on preformed rGAPDH-heme spectral properties: did not alter; also recorded: had no effect; also recorded: does not alter
  effect of DEPC treatment of heme-free rGAPDH on heme binding: abolished the protein’s ability to bind heme; also recorded: hampered heme binding completely; also recorded: unable to bind heme

## C=CC1=C(C)c2cc3[nH]c(cc4nc(cc5[nH]c(cc1n2)c(C)c5CCC(=O)O)C(CCC(=O)O)=C4C)c(C)c3C=C [Protoporph IX, Protoporphyrin IX]
[3]; [29]
  Binding to GAPDH (Comments): No binding

## [N-]=[N+]=[N-] [azide]
[5]
  binding to ferric rGAPDH-heme / displacement of distal ligand (as summarised): unable to bind; also recorded: not displaced

## C=CC1=C(C)c2cc3[n-]c(cc4[n-]c(cc5nc(cc1n2)C(C)=C5C=C)c(C)c4CCC(=O)O)c(CCC(=O)O)c3C.[Fe+2] [ferrous heme]
[6]
  fraction of total available reduced heme forming a complex with rGAPDH: 18%
[7]; ferrous heme, 25 °C, anaerobic, single exponential
  koff of ferrous (reduced) heme: 0.0042 s⁻¹

## C=CC1=C(C)c2cc3[n-]c(cc4[n-]c(cc5nc(cc1n2)C(C)=C5C=C)c(C)c4CCC(=O)O)c(CCC(=O)O)c3C.[Cl-].[Fe+3] [hemin, Fe(III)-protoporphyrin IX]
[8]
  effect of heme binding on dehydrogenase activity: does not affect
[9]; read-out: Kd (direct), Wild type rGAPDH
  Kd: 0.024 µM
[9]; read-out: dissociation constant (Kd), direct titration, 10 µM rGAPDH, hemin 0–35 µM, 100 mM Tris pH 7.4, 10% glycerol
  Kd: 0.024 µM
[10]; BSA-heme, ref [65]
  heme dissociation rate: 10^−2 s^−1
[10]; read-out: Kd (koff/kon), ref [56]
  Kd: 0.00022 µM
[10]; ref [56]
  koff: 0.011 s⁻¹
  kon: 5e+07 M⁻¹ s⁻¹
[11]; read-out: Kd (direct) (M), high affinity
  Kd: 2e-07 M
[11]; read-out: Kd (direct) (M), low affinity
  Kd: 1e-05 M
[12]
  effect of heme binding on dehydrogenase activity: does not affect
[13]; read-out: Kd (koff/kon)
  Kd: 0.00014 µM
[13]
  koff: 0.0015 s⁻¹
  kon: 1.1e+07 M⁻¹ s⁻¹
[14]
  heme loss rate: 3.6e-05 s⁻¹
[3]; [29]
  Binding to GAPDH (Comments): LS, red-shift
[15]; read-out: Kd (koff/kon)
  Kd: 0.00062 µM
[15]
  koff: 0.082 s⁻¹
  kon: 1.3e+08 M⁻¹ s⁻¹
[16]; Rev-erb β (oxidized)
  Kd: 0.117 µM
[16]; Rev-erb β (reduced)
  Kd: 0.023 µM
[17]; read-out: Kd (direct)
  Kd: 1200 µM
[17]
  koff: 0.00038 s⁻¹
[18]
  Kd: 0.43 µM
[19]; read-out: Kd (koff/kon)
  Kd: 0.6 µM
[19]
  koff: 0.066 s⁻¹
  kon: 110000 M⁻¹ s⁻¹
[20]; read-out: Kd (koff/kon)
  Kd: 22 µM
[20]
  kon: 1.6e+06 M⁻¹ s⁻¹
[21]; read-out: Kd (koff/kon)
  Kd: 8 µM
[21]
  kon: 8e+07 M⁻¹ s⁻¹
[22]
  kon: 17800 M⁻¹ s⁻¹
[23]; read-out: Kd (koff/kon)
  Kd: 35 µM
[23]
  kon: 1.6e+07 M⁻¹ s⁻¹
[24]
  koff: 0.036 s⁻¹
  kon: 180000 M⁻¹ s⁻¹
[7]; ferric heme, 10 °C, bi-exponential fit
  koff1 (fast phase): 0.007 s⁻¹
[7]; read-out: Kd (koff/kon) (M), from fast koff, Wild type rGAPDH
  Kd: 3.9e-07 M
[7]; read-out: Kd (koff/kon) (M), from slow koff, Wild type rGAPDH
  Kd: 1.9e-08 M
[7]; read-out: approximate affinities from koff/kon, ferric heme, 10 °C
  Kd: 1.9e-08 to 3.9e-07 M
[25]
  koff: 8.4e-07 s⁻¹
  kon: 7.6e+07 M⁻¹ s⁻¹

## c1c[nH]cn1 [imidazole]
[5]
  binding to ferric rGAPDH-heme (spectral shift): did not bind
  binding to ferric rGAPDH-heme / displacement of distal ligand (as summarised): unable to bind

## N#C[S-].[Na+] [thiocyanate]
[5]
  binding to ferric rGAPDH-heme (spectral shift): did not bind

## Fe(III)-2,4-diacetyldeuteroporph IX
[3]; pH 7.4
  Binding to GAPDH (Comments): LS, partial binding, red-shift

## Fe(III)-deuteroporph IX
[3]; pH 7.4
  Binding to GAPDH (Comments): LS, red-shift

## Fe(III)-mesoporph IX
[3]; pH 7.4
  Binding to GAPDH (Comments): LS, red-shift

## GAPDH-heme: pre-formed complex of rabbit GAPDH with heme
[26]
  midpoint potential, reductive titration: −153 ± 4 mV

## Zn(II)-protoporph IX
[3]; pH 7.4
  Binding to GAPDH (Comments): LS, partial binding, red-shift
